Experiment [1] is described as follows: inhibitors of TNFa-induced NFkB p65 translocation, primary screen, imaging, HUVEC, MLSMR starter and 10KST1 sets (AID 438;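 active means inhibition above 20% together with a positive visual image hit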;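 further: compound added about 3h40 before a 20 min TNFalpha stimulation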;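 on inhibition: signal is the nuclear over cytoplasmic p65 intensity ratio per well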). As to conditions: HUVEC TNFa-induced p65 nuclear translocation; cell count: measured here: nuclei count (cytotoxicity indicator), at 2.08 µM; inhibition: at 2 µM, stronger effect = higher value, 0% TNFa-plus-vehicle, 100% no-TNFa wells.
Experiment [2] in a line: inhibitors of mutant huntingtin aggregation, primary screen, imaging, exon1htt(103Q)mCFP cells, high-content imaging (AID 483;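 active means visual image review flags a hit and inhibition of aggregation exceeds 20%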;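 further: compound exposure lasted 3 days before fixation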;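 on nuclei count: percent of the per-plate median nuclei count of sample wells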). The following applies: exon1htt(103Q)mCFP cell line, aggregate imaging, at 2 µM; inhibition of aggregation: stronger effect = higher value; nuclei count: measured here: cell count, toxicity.
The nature of experiment [3]: inhibitors of E-selectin induction by TNFa, primary screen, imaging, HUVEC, immunofluorescence, MLSMR starter and 10KST1 sets (AID 487;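 active means visually confirmed hit in the image check and inhibition above 20%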;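 on inhibition: signal is fraction of cell area covered by stained E-selectin grains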;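 on nuclei count: 100% = median nuclei count of all wells on the same plate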). As to conditions: HUVEC TNFalpha-induced E-selectin immunofluorescence imaging, at 2 µM; inhibition: stronger effect = higher value; nuclei count: measured here: cell number, toxicity.
The target of experiment [4] is Voltage-gated potassium channel subunit beta-2 (Rattus norvegicus) (UniProt P62483). As to the kind of experiment: KvBeta enzyme negative modulators, primary screen, biochemical, NADPH fluorescence (AID 622;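 active means fluorescence slope higher than the sample average by over 3 SD, cut at about -0.22 in these data, passing the limit was not always enough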;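 further: slope of raw intensity against log time taken from 70 to 1610 s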). The following applies: recombinant KvBeta, 4-cyanobenzaldehyde reduction, at 10 µM, stronger effect = higher value.
Chain of Voltage-gated potassium channel subunit beta-2 (Rattus norvegicus) (P62483 whole entry, looked up): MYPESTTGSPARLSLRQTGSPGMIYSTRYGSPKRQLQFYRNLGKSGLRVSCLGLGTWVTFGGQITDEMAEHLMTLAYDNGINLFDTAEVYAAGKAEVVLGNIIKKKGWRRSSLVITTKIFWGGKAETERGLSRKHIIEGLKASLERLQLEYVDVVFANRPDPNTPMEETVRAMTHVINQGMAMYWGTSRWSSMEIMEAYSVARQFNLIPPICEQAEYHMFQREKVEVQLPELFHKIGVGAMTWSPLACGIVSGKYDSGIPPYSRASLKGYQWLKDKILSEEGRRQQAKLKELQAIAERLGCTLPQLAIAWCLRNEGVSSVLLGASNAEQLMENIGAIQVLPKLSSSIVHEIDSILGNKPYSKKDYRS
For experiment [5] the target is unchanged. Briefly: KvBeta positive modulators, primary screen, biochemical, NADPH fluorescence (AID 623).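 Further: fluorescence intensity change per second fitted from 20 to 320 s.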 The following applies: Recombinant KvBeta, NADPH fluorescence decrease slope, 10 min; at 10 µM; stronger effect = lower value.
Experiment [6] addresses Muscarinic acetylcholine receptor M4 (Homo sapiens) (UniProt P08173). Briefly: compounds altering M4/GIRK thallium flux, either direction, primary screen, M4 allosteric agonist project, cell-based, HEK293 M4/GIRK, BTC-AM (AID 625;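 active means fluorescence slope after compound addition differing from the mean of all tested samples at 99.7% confidence, mostly higher but some lower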;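 further: thallium influx through GIRK channels coupled to M4 in HEK293 cells with BTC-AM dye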). As to conditions: at 10 µM, actives lie on both sides. The procedure, abridged:
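System: HEK293 cells with M4 receptor and GIRK channels | Incubation: Cells overnight at 37 °C, BTC-AM loading 1 h, reads 2 min total | Technique: Kinetic BTC-AM fluorescence sampled at 1 Hz, 10 s pre-addition baseline | Measure: Post-addition slope, 15–24 s, of baseline-normalized fluorescence | Control set: Carbachol positive, DMSO negative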

Experiment [7] is described as follows: inhibitors of Sendai virus-induced IRF3 signaling, primary screen, TLR/RLR signaling modifier project, cell-based, Sendai virus stimulus, luciferase, 10K MLSCN set (AID 602276;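 active means inhibition at or above 50% at 10 µM; inactive means inhibition below 50%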;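 further: firefly luciferase from ISG56 promoter only with Renilla not read in this screen; 0% = Sendai virus plus DMSO and 100% = medium plus DMSO without virus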). The following applies: HEK293 RL24 IRF3 luciferase reporter, at 10 µM, stronger effect = higher value. In general terms: A reporter such as luciferase makes a cellular process visible.
Experiment [8] can be described thus: inhibitors of poly I:C-induced TLR3 signaling, primary screen, cell-based, poly I:C stimulus, luciferase, 10K MLSCN set (AID 602277;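 active means inhibition of the reporter signal at or above 50%; inactive means inhibition below 50%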). As to conditions: HEK293-TLR3 RL24 IRF3 luciferase reporter, at 10 µM, stronger effect = higher value.

The source made the active and inactive calls.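 How the source made its calls, unless noted: active means NADPH fluorescence slope more negative than the mean of all samples by about 3 SD, 99.7% confidence; inactive means the rest.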

Chain of Muscarinic acetylcholine receptor M4 (Homo sapiens) (P08173 whole entry, looked up): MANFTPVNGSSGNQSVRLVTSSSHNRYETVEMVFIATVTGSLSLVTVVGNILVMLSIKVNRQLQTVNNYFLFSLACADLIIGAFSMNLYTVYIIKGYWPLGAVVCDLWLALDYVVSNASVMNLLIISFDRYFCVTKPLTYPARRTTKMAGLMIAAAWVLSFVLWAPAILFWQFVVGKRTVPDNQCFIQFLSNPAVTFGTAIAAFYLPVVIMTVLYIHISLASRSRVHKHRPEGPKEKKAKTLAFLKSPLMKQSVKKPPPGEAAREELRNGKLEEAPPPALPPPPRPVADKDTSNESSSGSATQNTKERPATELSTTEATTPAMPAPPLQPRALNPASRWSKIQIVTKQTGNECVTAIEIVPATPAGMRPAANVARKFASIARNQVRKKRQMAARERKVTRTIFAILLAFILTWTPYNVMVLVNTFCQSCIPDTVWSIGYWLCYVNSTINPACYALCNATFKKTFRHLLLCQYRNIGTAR

A word on the inhibition: it is the relative decrease from the control value, in per cent. On to `Cn1c(-c2ccc(F)cc2)cnc1NCc1ccccc1`, for which the cell count in experiment [1] is 710. For the same molecule, the inhibition in experiment [1] is -2.3% (inactive); in experiment [3] it was -25.9% (inactive); in experiment [7] it was 6.58% (inactive); in experiment [8], -8.43% (inactive). For the same molecule, the inhibition of aggregation in experiment [2] is 21% (inactive). In addition, the nuclei count in experiment [2] is 74.6%; in experiment [3], 125%. Besides, the fluorescence slope in experiment [4] was -0.471 (inactive); in experiment [6] it was 0.0028 (inactive). Besides, the NADPH fluorescence slope in experiment [5] is -3e-06 (inactive).

Take `CN=C1CC(C)(C)CC(=O)/C1=C(/O)CCC(=O)NC`: the cell count in experiment [1] is 367. In addition, the inhibition is 10.4% (inactive) in experiment [1], 50.5% (inactive) in experiment [3], 13% (inactive) in experiment [7] and 15.4% (inactive) in experiment [8]. Moreover, in experiment [2], the inhibition of aggregation is 10.3% (inactive). For the same molecule, the nuclei count was determined as 104% in experiment [2] and 90.9% in experiment [3]. The fluorescence slope in experiment [4] is -0.45 (inactive); in experiment [6], 0.00526 (inactive). Further, the NADPH fluorescence slope in experiment [5] was -1.9e-05 (inactive).

With `CC(c1ccco1)N(C(=O)c1ccc(S(=O)(=O)N2CCCCC2)cc1)c1ccccn1` (stereo not drawn), the cell count in experiment [1] came to 265. For the same molecule, the inhibition in experiment [1] is 18.1% (inactive); in experiment [3], -32.7% (inactive); in experiment [7], 6.94% (inactive); in experiment [8] it was 8.51% (inactive). Further, the inhibition of aggregation in experiment [2] was 13.8% (inactive). Besides, the nuclei count in experiment [2] turned out to be 109%; in experiment [3], 105%. The fluorescence slope is -0.506 (inactive) in experiment [4] and 0.0101 (inactive) in experiment [6]. Also, in experiment [5], the NADPH fluorescence slope is -0.000211 (active).

For the molecule `COc1ccc(OC)c(C(=O)c2nc3c(n2O)CCCCC3)c1`, the cell count in experiment [1] was determined as 332. For the same molecule, the inhibition in experiment [1] is -1.1% (inactive); in experiment [3], -55% (inactive); in experiment [7], 5.91% (inactive); in experiment [8] it was 7.03% (inactive). In addition, the inhibition of aggregation in experiment [2] was -40.7% (inactive). Also, the nuclei count was determined as 114% in experiment [2] and 103% in experiment [3]. Also, the fluorescence slope in experiment [4] was -0.567 (inactive); in experiment [6], 0.00381 (inactive). Besides, the NADPH fluorescence slope in experiment [5] was -6.5e-05 (inactive).

Turning to `COc1ccc(CCN2C(=O)C3C4C=CC(C4)C3C2=O)cc1OC` (stereo not drawn), the cell count in experiment [1] came to 493. For the same molecule, the inhibition in experiment [1] is -3.8% (inactive); in experiment [3], -4.2% (inactive); in experiment [7], 10.2% (inactive); in experiment [8] it was 12.7% (inactive). Further, in experiment [2], the inhibition of aggregation is 2.1% (inactive). Moreover, the nuclei count was 105% in experiment [2] and 99.7% in experiment [3]. For the same molecule, the fluorescence slope was -0.451 (inactive) in experiment [4] and 0.00653 (inactive) in experiment [6]. The NADPH fluorescence slope in experiment [5] was -4e-05 (inactive).

As to `COc1ccc(N2CCC(CNS(=O)(=O)c3cccc(C(F)(F)F)c3)C2)cc1` (stereo not drawn), the cell count in experiment [1] stood at 385. The inhibition was 5.3% (inactive) in experiment [1], -33.3% (inactive) in experiment [3], 7.7% (inactive) in experiment [7] and 2.96% (inactive) in experiment [8]. The inhibition of aggregation in experiment [2] is 30.1% (active). Besides, the nuclei count in experiment [2] is 92.1%; in experiment [3] it was 132%. The fluorescence slope in experiment [4] is -0.494 (inactive); in experiment [6], 0.00389 (inactive). In addition, the NADPH fluorescence slope in experiment [5] was -0.000248 (inactive).

`O=C(CN1C(=O)c2cccc3cccc1c23)N1CCN(c2ccccc2)CC1`: the cell count in experiment [1] was determined as 512. Moreover, the inhibition in experiment [1] was -50% (inactive); in experiment [3], -27.9% (inactive); in experiment [7], -2.31% (inactive); in experiment [8], 2.78% (inactive). The inhibition of aggregation in experiment [2] was 2.8% (inactive). The nuclei count in experiment [2] amounted to 108%; in experiment [3] it was 101%. Moreover, the fluorescence slope was -0.127 (inactive) in experiment [4] and 0.00738 (inactive) in experiment [6]. Also, the NADPH fluorescence slope in experiment [5] was -6.1e-06 (inactive).

For the molecule `Cc1cccc(-n2ncc3c(NCc4ccccn4)ncnc32)c1`, in experiment [1], the cell count was 351. The inhibition in experiment [1] was -16.8% (inactive); in experiment [3], 0.4% (inactive); in experiment [7], -33.2% (inactive); in experiment [8], -129% (inactive). In addition, the inhibition of aggregation in experiment [2] is 4.2% (inactive). The nuclei count worked out at 101% in experiment [2] and 122% in experiment [3]. Moreover, the fluorescence slope in experiment [4] is -0.592 (inactive); in experiment [6] it was 0.00598 (inactive). For the same molecule, the NADPH fluorescence slope in experiment [5] is -4.2e-05 (inactive).

As for `CC1CCCCN1CCNC(=O)c1ccc2c(=O)n(CCc3ccccc3)c(=O)[nH]c2c1` (stereo not drawn), the cell count in experiment [1] was 105. For the same molecule, the inhibition in experiment [1] is 116% (active); in experiment [3] it was -3.9% (inactive); in experiment [7] it was 2.66% (inactive); in experiment [8], -7.7% (inactive). Also, the inhibition of aggregation in experiment [2] was 12.7% (inactive). For the same molecule, the nuclei count in experiment [2] was 91.2%; in experiment [3], 119%. The fluorescence slope was -0.279 (inactive) in experiment [4] and 0.00585 (inactive) in experiment [6]. Further, the NADPH fluorescence slope in experiment [5] was -3.6e-05 (inactive).

As for `COC(=O)c1ccccc1NC(=O)C1CCCCC1C(=O)O` (stereo not drawn), the cell count in experiment [1] worked out at 266. For the same molecule, the inhibition in experiment [1] was 2.8% (inactive); in experiment [3], -39.2% (inactive); in experiment [7] it was 12.8% (inactive); in experiment [8], 11.6% (inactive). The inhibition of aggregation in experiment [2] is 15.8% (inactive). For the same molecule, the nuclei count is 98.8% in experiment [2] and 85.6% in experiment [3]. Moreover, the fluorescence slope in experiment [4] was -0.556 (inactive); in experiment [6], 0.00471 (inactive). Also, in experiment [5], the NADPH fluorescence slope is -2.1e-05 (inactive).

Take `COC(=O)c1ccccc1NC(=O)Cn1c(-c2nonc2N)nc2ccccc21`: the cell count in experiment [1] was found to be 363. Also, the inhibition in experiment [1] is 5.8% (inactive); in experiment [3] it was -162% (inactive); in experiment [7] it was 47.8% (inactive); in experiment [8] it was 30% (inactive). Moreover, the inhibition of aggregation in experiment [2] is -2.5% (inactive). In addition, the results for the nuclei count in experiment [2] and in experiment [3] were 1.9% and 102%, respectively. For the same molecule, the fluorescence slope in experiment [4] was -0.537 (inactive); in experiment [6] it was 0.00504 (inactive). In experiment [5], the NADPH fluorescence slope is -5.1e-05 (inactive).

Turning to `O=C(Nc1cc(C(F)(F)F)ccc1Cl)c1cc(C2CC2)on1`, the cell count in experiment [1] was found to be 404. Besides, the inhibition in experiment [1] was -3.9% (inactive); in experiment [3], -25.8% (inactive); in experiment [7] it was 21.5% (inactive); in experiment [8], 27.4% (inactive). The inhibition of aggregation in experiment [2] is -8.1% (inactive). The figures for the nuclei count in experiment [2] and in experiment [3] were 102% and 61.5%, respectively. Also, the fluorescence slope in experiment [4] is -0.45 (inactive); in experiment [6], 0.00518 (inactive). Besides, the NADPH fluorescence slope in experiment [5] is -5.4e-05 (inactive).

As to `Cc1occc1-c1nnc(SCC(=O)NCC2CCCO2)n1C` (stereo not drawn), the cell count in experiment [1] worked out at 687. Also, the inhibition in experiment [1] was -0.3% (inactive); in experiment [3] it was 40.7% (inactive); in experiment [7], 16.7% (inactive); in experiment [8], 10.3% (inactive). In addition, the inhibition of aggregation in experiment [2] was -23% (inactive). Also, the nuclei count in experiment [2] amounted to 120%; in experiment [3], 95%. The fluorescence slope in experiment [4] was -0.521 (inactive); in experiment [6], 0.0055 (inactive). For the same molecule, the NADPH fluorescence slope in experiment [5] is 0.00013 (inactive).

For the origin of these results see PubChem BioAssay.
